ChEMBL document CHEMBL4406821, “Novel dual inhibitors targeting CDK4 and VEGFR2 synergistically suppressed cancer progression and angiogenesis” (Eur J Med Chem, 2019)
Activity calls are given as the source filed them. No cut-off for these calls is given here.

How the values were obtained:
[1] = target: CDK4/Cyclin D3 (Homo sapiens) (UniProt P11802+P30281); assay: Inhibition of recombinant full length human CDK4/Cyclin D3 using Rb-fragmen as substrate at 1 uM incubated for 40 mins by [gamma-33P]-ATP based radiometric assay relative to control; format: protein-complex assay
In short: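 Kinase panel profiling at 1 μM performed by Eurofins KinaseProfiler; percent inhibition reported as mean of two independent experiments.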

HeLa [2] = assay: Antiproliferative activity against human HeLa cells assessed as reduction in cell viability measured after 72 hrs by CCK8 assay; format: functional, cell-based
In short: (§1)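 Cells were seeded at 3×10³ cells/well and exposed to a range of concentrations or vehicle for 72 h. Viability was read by CCK-8 at 450 nm, with DMSO as blank and five replicates per sample. IC50 was calculated from the dose-response.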

T47D [3] = assay: Antiproliferative activity against human T47D cells assessed as reduction in cell viability measured after 72 hrs by CCK8 assay; format: functional, cell-based; in short: as §1
SiHa [4] = assay: Antiproliferative activity against human SiHa cells assessed as reduction in cell viability measured after 72 hrs by CCK8 assay; format: functional, cell-based; in short: as §1
MDA-MB-231 [5] = assay: Antiproliferative activity against human MDA-MB-231 cells assessed as reduction in cell viability measured after 72 hrs by CCK8 assay; format: functional, cell-based; conditions: MDA-MB-231, 72 h; in short: as §1
HUVEC [6] = assay: Antiproliferative activity against HUVEC cells assessed as reduction in cell viability measured after 72 hrs by CCK8 assay; format: functional, cell-based; conditions: Homo sapiens; in short: as §1
MDA-MB-231 [7] = assay: Induction of cell cycle arrest in human MDA-MB-231 cells assessed as accumulation in G0/G1 phase at 40 nM incubated for 36 hrs by propidium iodide staining based flow cytometry; format: functional
In short: (§2)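 Cells were treated with graded concentrations for 36 h, then fixed overnight in 70% ice-cold ethanol at 4°C and resuspended in PBS. Staining used 50 µg/ml PI plus 5 µg/ml RNase at 37°C for 30 min. DNA content was analysed by FACS to give G0/G1, S and G2/M fractions.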

T47D [8] = assay: Induction of cell cycle arrest in human T47D cells assessed as accumulation in G0/G1 phase at 40 nM incubated for 36 hrs by propidium iodide staining based flow cytometry; format: functional; in short: as §2
SiHa [9] = assay: Induction of cell cycle arrest in human SiHa cells assessed as accumulation in G0/G1 phase at 80 nM incubated for 36 hrs by propidium iodide staining based flow cytometry; format: functional; in short: as §2
HeLa [10] = assay: Induction of cell cycle arrest in human HeLa cells assessed as accumulation in G0/G1 phase at 80 nM incubated for 36 hrs by propidium iodide staining based flow cytometry; format: functional; in short: as §2
MDA-MB-231 [11] = assay: Induction of apoptosis in human MDA-MB-231 cells assessed as decrease in Bcl2 expression at 40 nM incubated for 48 hrs by Western blot analysis; format: functional, cell-based
In short: (§3)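 Cells were treated for 48 h, washed three times with PBS, and lysed in RIPA buffer. Immunoblots used anti-Rb, anti-phospho-Rb, anti-Ki67 and anti-Bcl-2 (each 1:1000), with β-actin as loading control.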

T47D [12] = assay: Induction of apoptosis in human T47D cells assessed as decrease in Bcl2 expression at 40 nM incubated for 48 hrs by Western blot analysis; format: functional, cell-based
In short: (§4)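 Cancer cells were exposed to graded concentrations for 48 h, washed three times in PBS and lysed in RIPA buffer. Immunoblots were probed with anti-Rb, anti-phospho-Rb, anti-Ki67 and anti-Bcl-2, each at 1:1000. β-actin served as loading control.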

SiHa [13] = assay: Antitumor activity against human SiHa cells xenografted in NOD/SCID BALB/c mouse assessed as reduction in Ki67 expression at 40 mg/kg, po measured after 21 days by hematoxylin and eosin staining based immunohistochemistry; format: functional, organism-based
In short: (§5)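 Female NOD/SCID Balb/c mice, 6–8 weeks old, received 2×10^6 SiHa cells subcutaneously in the right flank. Once tumors reached 100 mm³, mice were randomized, 5 per group, and gavaged once daily for 21 days. Formalin-fixed, paraffin-embedded tumor sections were stained with Ki67 or CD31 antibody (1:100, 4 °C overnight), then biotin secondary and ABC-peroxidase/DAB, with hematoxylin counterstain.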

[14] = Toxicity in NOD/SCID BALB/c mouse xenografted with human SiHa cells assessed as body weight at 40 mg/kg, po administered for 21 days; format: organism-based; conditions: in vivo, 504 h
In short: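 Female NOD/SCID Balb/c mice, 6–8 weeks, implanted subcutaneously in right flank with 2×10^6 SiHa cells in 100 µL medium. At 100 mm³ tumors, randomized (5 mice/group) to daily oral gavage. Body weight monitored every 3 days; study ended day 21.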

HUVEC [15] = assay: Antiproliferative activity against HUVEC cells assessed as reduction in cell viability at 40 nM measured upto 72 hrs by CCK8 assay; format: functional, cell-based; conditions: Homo sapiens
In short: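 HUVECs, 3×10³ cells/well, kept in 1640 medium with 10% FBS at 37°C and 5% CO₂. Cells were treated at 20 or 40 nM or vehicle, and viability was read by CCK-8 (absorbance 450 nm) at 0, 12, 24, 36, 48, 60 and 72 h. Five replicates per sample.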

HeLa [16] = assay: Antiproliferative activity against human HeLa cells assessed as reduction in cell viability at 80 nM incubated for 48 hrs by EdU staining based laser scanning confocal microscopy; format: functional
In short: (§6)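 Cells, 5×10^4, were seeded in 24-well plates and treated for 48 h. They were then labeled using an EdU Apollo 488 imaging kit with Hoechst 33342 nuclear stain and imaged by laser scanning confocal microscopy. Percent EdU-positive cells = EdU-positive/Hoechst-stained × 100%.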

MDA-MB-231 [17] = assay: Inhibition of colony formation in human MDA-MB-231 cells at 40 nM incubated for 5 days by crystal violet staining based light microscopy; format: functional, cell-based
In short: (§7)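 4 × 10^3 cells per well were cultured with graded concentrations for 5 days. Cells were then fixed with 20% methanol, stained with 0.5% crystal violet and photographed by light microscopy.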

T47D [18] = assay: Inhibition of colony formation in human T47D cells at 40 nM incubated for 5 days by crystal violet staining based light microscopy; format: functional, cell-based
In short: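 MDA-MB-231, T-47D, SiHa and HeLa cells seeded at 4×10^3/well and cultured with varying concentrations of drug or vehicle for 5 days. Fixed in 20% methanol, stained with 0.5% crystal violet, photographed under light microscopy. DMEM (T-47D) with 10% FBS, 37°C, 5% CO2.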

SiHa [19] = assay: Inhibition of colony formation in human SiHa cells at 80 nM incubated for 5 days by crystal violet staining based light microscopy; format: functional, cell-based; in short: as §7
HeLa [20] = assay: Inhibition of colony formation in human HeLa cells at 80 nM incubated for 5 days by crystal violet staining based light microscopy; format: functional, cell-based; in short: as §7
T47D [21] = assay: Antiproliferative activity against human T47D cells assessed as reduction in cell viability at 40 nM incubated for 48 hrs by EdU staining based laser scanning confocal microscopy; format: functional; in short: as §6
SiHa [22] = assay: Antiproliferative activity against human SiHa cells assessed as reduction in cell viability at 80 nM incubated for 48 hrs by EdU staining based laser scanning confocal microscopy; format: functional; in short: as §6
MDA-MB-231 [23] = assay: Antiproliferative activity against human MDA-MB-231 cells at 40 nM assessed as reduction in cell viability incubated for 48 hrs by EdU staining based laser scanning confocal microscopy; format: functional; in short: as §6
MDA-MB-231 [24] = assay: Induction of apoptosis in human MDA-MB-231 cells at 40 nM incubated for 48 hrs by annexin V FITC and propidium iodide staining based flow cytometry; format: functional, cell-based
In short: (§8)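 Annexin V-FITC/PI double staining with flow-cytometric readout. MDA-MB-231, T-47D, SiHa and HeLa cells were treated with graded concentrations for 48 h. MDA-MB-231 and T-47D were grown in DMEM and SiHa in 1640 medium, each with 10% FBS and 1% penicillin/streptomycin at 37°C under 5% CO2. Early- and late-stage apoptotic fractions were scored.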

T47D [25] = assay: Induction of apoptosis in human T47D cells at 40 nM incubated for 48 hrs by annexin V FITC and propidium iodide staining based flow cytometry; format: functional, cell-based; in short: as §8
SiHa [26] = assay: Induction of apoptosis in human SiHa cells at 40 nM incubated for 48 hrs by annexin V FITC and propidium iodide staining based flow cytometry; format: functional, cell-based; in short: as §8
HeLa [27] = assay: Induction of apoptosis in human HeLa cells at 40 nM incubated for 48 hrs by annexin V FITC and propidium iodide staining based flow cytometry; format: functional, cell-based
In short: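 Cells were treated for 48 h, stained with FITC Annexin V and PI, and analyzed by flow cytometry to count early and late apoptotic cells.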

SiHa [28] = assay: Induction of apoptosis in human SiHa cells assessed as decrease in Bcl2 expression at 80 nM incubated for 48 hrs by Western blot analysis; format: functional, cell-based; in short: as §4
HeLa [29] = assay: Induction of apoptosis in human HeLa cells assessed as decrease in Bcl2 expression at 80 nM incubated for 48 hrs by Western blot analysis; format: functional, cell-based; in short: as §3
SiHa [30] = assay: Antitumor activity against human SiHa cells xenografted in NOD/SCID BALB/c mouse assessed as tumor growth inhibition at 40 mg/kg, po administered for 21 days; format: functional, organism-based
SiHa [31] = assay: Antiangiogenic activity against human SiHa cells xenografted in NOD/SCID BALB/c mouse assessed as reduction in CD31 expression at 40 mg/kg, po measured after 21 days by hematoxylin and eosin staining based immunohistochemistry; format: functional, organism-based; in short: as §5

inhibition [1]: 99%
IC50 (HeLa [2]): 0.768 µM
IC50 (T47D [3]): 0.145 µM
IC50 (MDA-MB-231 [5]): 0.062 µM
SMILES: CCN1CCN(Cc2ccc(Nc3ncc(F)c(-c4cc(F)c5nc(C)n(C(C)C)c5c4)n3)nc2)CC1 [ABEMACICLIB]
IC50 (SiHa [4]): 0.861 µM
IC50 (HUVEC [6]): 0.403 µM
Activity (MDA-MB-231 [7]): Active
Activity (T47D [8]): Active
Activity (SiHa [9]): Active
Activity (HeLa [10]): Active
Activity (MDA-MB-231 [11]): Active
Activity (T47D [12]): Active
inhibition (SiHa [13]): Active
Activity [14]: Non-Toxic
inhibition (HUVEC [15]): Active
inhibition (HeLa [16]): Active
inhibition (MDA-MB-231 [17]): Active
inhibition (T47D [18]): Active
inhibition (SiHa [19]): Active
inhibition (HeLa [20]): Active
inhibition (T47D [21]): Active
inhibition (SiHa [22]): Active
inhibition (MDA-MB-231 [23]): Active
Activity (MDA-MB-231 [24]): Active
Activity (T47D [25]): Active
Activity (SiHa [26]): Active
Activity (HeLa [27]): Active
Activity (SiHa [28]): Active
Activity (HeLa [29]): Active
TGI (SiHa [30]): Active
inhibition (SiHa [31]): Active
